Data as given in ChEMBL document CHEMBL1133253, “Improved antibacterial activities of coumarin antibiotics bearing 5',5'-dialkylnoviose: biological activity of RU79115” (Bioorg Med Chem Lett, 2000).
Values after ≈ are worked out from the molar mass of the structure shown.

Key:
Format in all cases: functional
Enterococcus [1] = assay: Minimum inhibitory concentration evaluated against enterococci species resistant to vancomycin [65]*
Enterococcus [2] = assay: Minimum inhibitory concentration evaluated against enterococci species resistant to vancomycin and teicoplanin [17]*
Enterococcus [3] = assay: Minimum inhibitory concentration evaluated against enterococci species susceptible to vancomycin [26]*
Enterococcus [4] = assay: In vitro anti-enterococcal activity against enterococci species resistant to vancomycin [65]* expressed as geometric mean
Enterococcus [5] = assay: In vitro anti-enterococcal activity against enterococci species resistant to vancomycin and teicoplanin [17]* expressed as geometric mean
Enterococcus [6] = assay: In vitro anti-enterococcal activity against enterococci species susceptible to vancomycin [26]* expressed as geometric mean
Mus musculus [7] = assay: Minimum inhibitory concentration of the subcutaneously administered compound evaluated against Staphylococcus aureus HT-18 strain in mice
Mus musculus [8] = assay: Minimum inhibitory concentration of the subcutaneously administered compound evaluated against […] A1UC1 strain in mice
Mus musculus [9] = assay: Minimum inhibitory concentration of the subcutaneously administered compound evaluated against vancomycin resistant Enterococci faecium D3AP9 strain in mice
Mus musculus [10] = assay: Minimum inhibitory concentration of the subcutaneously administered compound evaluated against Enterococci faecalis D2HT6 strain in mice
Mus musculus [11] = assay: Minimum inhibitory concentration of the subcutaneously administered compound evaluated against Enterococci faecium D3HT7 strain in mice
Mus musculus [12] = assay: Minimum inhibitory concentration of the subcutaneously administered compound evaluated against […] B1HT3 strain in mice
Mus musculus [13] = assay: Minimum inhibitory concentration of the subcutaneously administered compound evaluated against Staphylococcus aureus GR56 strain resistant to oxacillin in mice
Mus musculus [14] = assay: Minimum inhibitory concentration of the subcutaneously administered compound evaluated against vancomycin resistant Enterococci faecium D3HM4 strain in mice
Mus musculus [15] = assay: Minimum inhibitory concentration of the subcutaneously administered compound evaluated against vancomycin resistant Enterococci faecium D3HT12 strain in mice
Mus musculus [16] = assay: Protective dose of subcutaneously administered compound against intraperitoneally-induced septicaemia model ([…] B1HT3 strain) in murine; conditions: sc, read-out: PD50
In short: (§1)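 Murine septicaemia was induced by intraperitoneal infection, and the compound was given subcutaneously. PD50 was derived by probit analysis.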

Mus musculus [17] = assay: Protective dose of subcutaneously administered compound against intraperitoneally-induced septicaemia model (Staphylococcus aureus GR56 strain resistant to oxacillin) in murine; conditions: sc, read-out: PD50; in short: as §1
Mus musculus [18] = assay: Protective dose of subcutaneously administered compound against intraperitoneally-induced septicaemia model (Staphylococcus aureus HT18) in murine; conditions: sc, read-out: PD50; in short: as §1
pneumococci = assay: In vitro anti-streptococcal activity against pneumococci resistant to penicillin [29]* expressed as geometric mean
[19] = Minimum inhibitory concentration evaluated against pneumococci resistant to penicillin [29]*
Staphylococcus sp. [20] = assay: Minimum inhibitory concentration evaluated against Staphylococcus species [91]*
In short: (§2)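 Two-fold agar dilution MIC, in µg/mL, against Staphylococcus panels grouped by resistance phenotype (oxacillin and/or ofloxacin resistant). Per-panel values are reported as the geometric mean and MIC90 across strains; the strain count per panel is given in brackets.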

Staphylococcus sp. [21] = assay: Minimum inhibitory concentration evaluated against Staphylococcus species resistant to ofloxacin [59]*; in short: as §2
Staphylococcus sp. [22] = assay: Minimum inhibitory concentration evaluated against Staphylococcus species resistant to oxacillin [66]*; in short: as §2
Staphylococcus sp. [23] = assay: Minimum inhibitory concentration evaluated against Staphylococcus species resistant to oxacillin and ofloxacin [47]*; in short: as §2
Streptococcus sp. [24] = assay: In vitro anti-streptococcal activity against Streptococci species (viridans) [25]* expressed as geometric mean
Streptococcus sp. [25] = assay: In vitro anti-streptococcal activity against Streptococci species [38]* expressed as geometric mean
Streptococcus sp. [26] = assay: Minimum inhibitory concentration evaluated against Streptococci species (viridans) [25]*
Streptococcus sp. [27] = assay: Minimum inhibitory concentration evaluated against Streptococci species [38]*
Staphylococcus sp. [28] = assay: In vitro anti-staphylococcal activity against Staphylococcus species resistant to ofloxacin [59]* expressed as geometric mean; in short: as §2
Staphylococcus sp. [29] = assay: In vitro anti-staphylococcal activity against Staphylococcus species resistant to oxacillin [66]* expressed as geometric mean; in short: as §2
Staphylococcus sp. [30] = assay: In vitro anti-staphylococcal activity against Staphylococcus species resistant to oxacillin and ofloxacin[47]* expressed as geometric mean; in short: as §2
Mus musculus [31] = assay: Protective dose of subcutaneously administered compound against intraperitoneally-induced septicaemia model (vancomycin resistant Enterococci faecium D3HT12 strain ) in murine; conditions: sc, read-out: PD50; in short: as §1
Mus musculus [32] = assay: Protective dose of subcutaneously administered compound against intraperitoneally-induced septicaemia model (Enterococci faecalis D2HT6 strain) in murine; conditions: sc, read-out: PD50; in short: as §1
Mus musculus [33] = assay: Protective dose of subcutaneously administered compound against intraperitoneally-induced septicaemia model (Enterococci faecium D3HT7 strain ) in murine; conditions: sc, read-out: PD50; in short: as §1
Mus musculus [34] = assay: Protective dose of subcutaneously administered compound against intraperitoneally-induced septicaemia model ([…] A1UC1 strain) in murine; conditions: sc, read-out: PD50; in short: as §1
Mus musculus [35] = assay: Protective dose of subcutaneously administered compound against intraperitoneally-induced septicaemia model (vancomycin resistant Enterococci faecium D3AP9 strain ) in murine; conditions: sc, read-out: PD50; in short: as §1
Mus musculus [36] = assay: Protective dose of subcutaneously administered compound against intraperitoneally-induced septicaemia model (vancomycin resistant Enterococci faecium D3HM3 strain ) in murine; conditions: sc, read-out: PD50; in short: as §1
Mus musculus [37] = assay: Protective dose of subcutaneously administered compound against intraperitoneally-induced septicaemia model (vancomycin resistant Enterococci faecium D3HM4 strain ) in murine; conditions: sc, read-out: PD50; in short: as §1
Staphylococcus sp. [38] = assay: In vitro anti-staphylococcal activity against Staphylococcus species [91]* expressed as geometric mean
In short: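 Two-fold agar-dilution MICs (µg/mL) were run on a panel of staphylococcal isolates and summarised as the geometric mean across strains.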

SMILES: CC(=O)NC[C@H]1CN(c2ccc(N3CCN(C(=O)CO)CC3)c(F)c2)C(=O)O1 [EPEREZOLID]
- MIC90 (Enterococcus [1]): 1.2 µg/mL (≈ 3.04 µM)
- MIC90 (Enterococcus [2]): 1.2 µg/mL (≈ 3.04 µM)
- MIC90 (Enterococcus [3]): 0.6 µg/mL (≈ 1.52 µM)
- GM (Enterococcus [4]): 0.72
- GM (Enterococcus [5]): 0.43
- GM (Enterococcus [6]): 0.51
- MIC (Mus musculus [7]): 0.6 µg/mL (≈ 1.52 µM)
- MIC (Mus musculus [8]): < 0.15 µg/mL
- MIC (Mus musculus [9]): 1.2 µg/mL (≈ 3.04 µM)
- MIC (Mus musculus [10]): 0.6 µg/mL (≈ 1.52 µM)
- MIC (Mus musculus [11]): 0.6 µg/mL (≈ 1.52 µM)
- MIC (Mus musculus [12]): 0.6 µg/mL (≈ 1.52 µM)
- MIC (Mus musculus [13]): 1.2 µg/mL (≈ 3.04 µM)
- MIC (Mus musculus [14]): 0.3 µg/mL (≈ 0.761 µM)
- MIC (Mus musculus [15]): 0.3 µg/mL (≈ 0.761 µM)
- ED50 (Mus musculus [16]): > 50 mg/kg
- ED50 (Mus musculus [17]): 5 mg/kg
- ED50 (Mus musculus [18]): 20 mg/kg
- GM (pneumococci): 0.25
- MIC90 [19]: 0.3 µg/mL (≈ 0.761 µM)
- MIC90 (Staphylococcus sp. [20]): 1.2 µg/mL (≈ 3.04 µM)
- MIC90 (Staphylococcus sp. [21]): 1.2 µg/mL (≈ 3.04 µM)
- MIC90 (Staphylococcus sp. [22]): 1.2 µg/mL (≈ 3.04 µM)
- MIC90 (Staphylococcus sp. [23]): 1.2 µg/mL (≈ 3.04 µM)
- GM (Streptococcus sp. [24]): 0.39
- GM (Streptococcus sp. [25]): 0.52
- MIC90 (Streptococcus sp. [26]): 1.2 µg/mL (≈ 3.04 µM)
- MIC90 (Streptococcus sp. [27]): 0.6 µg/mL (≈ 1.52 µM)
- GM (Staphylococcus sp. [28]): 0.71
- GM (Staphylococcus sp. [29]): 0.73
- GM (Staphylococcus sp. [30]): 0.72
- ED50 (Mus musculus [31]): 1.5 mg/kg
- ED50 (Mus musculus [32]): 6.4 mg/kg
- ED50 (Mus musculus [33]): 3 mg/kg
- ED50 (Mus musculus [34]): 22.8 mg/kg
- ED50 (Mus musculus [35]): 8.7 mg/kg
- ED50 (Mus musculus [36]): 2.8 mg/kg
- ED50 (Mus musculus [37]): 27.2 mg/kg
- GM (Staphylococcus sp. [38]): 0.74
